This is an account of results in article PMC4469080 (Bioorganic & medicinal chemistry letters, 2015).

The target in data set [1] is T1, mouse SR-BI (Mus musculus, UniProt Q61009).
T1 sequence (Q61009 1-509): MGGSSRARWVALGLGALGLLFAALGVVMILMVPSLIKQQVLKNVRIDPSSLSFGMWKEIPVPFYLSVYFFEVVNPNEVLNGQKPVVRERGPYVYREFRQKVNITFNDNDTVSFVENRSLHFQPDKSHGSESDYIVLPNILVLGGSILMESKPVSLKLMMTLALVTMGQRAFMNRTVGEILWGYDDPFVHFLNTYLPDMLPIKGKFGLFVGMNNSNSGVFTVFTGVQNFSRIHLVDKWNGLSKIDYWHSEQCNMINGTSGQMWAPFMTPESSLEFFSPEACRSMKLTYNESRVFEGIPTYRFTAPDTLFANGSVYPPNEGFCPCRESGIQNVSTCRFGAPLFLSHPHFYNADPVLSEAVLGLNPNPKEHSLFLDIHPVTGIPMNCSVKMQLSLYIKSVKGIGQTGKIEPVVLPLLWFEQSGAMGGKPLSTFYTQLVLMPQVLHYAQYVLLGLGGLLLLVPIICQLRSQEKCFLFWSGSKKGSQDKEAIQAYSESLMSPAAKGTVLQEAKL
In words: DiI-HDL uptake assay. It counts as cell-based. The note with it: for activity in DiI uptake assay (in words): inhibition of SR-BI-mediated lipid uptake. In a few lines:
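CHO cells (ldlA line) overexpressing mouse SR-BI take up the fluorescent lipid DiI from DiI-labeled HDL particles. In the high-throughput screen, compounds were tested at 12.5 μM against 1 μM BLT-1 as the positive control. Plates with Z′ < 0.3 were excluded, and a counterscreen removed compounds that quenched DiI-HDL fluorescence in a dose-dependent manner. IC50 values came from retests of compounds as purified dry powders.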

Data set [2] deals with T1, mouse SR-BI. As to conditions: read-out: IC50 in the primary assay; previous probes; cited from earlier work.
Another data set in a line: Solubility in PBS. It counts as physicochemical. As to conditions: in PBS (with 1% DMSO).

Where two headings read alike, the source gives them in different places.

`C[C@@H]1CN([C@H](C)CN(C)C)C(=O)c2cc(NC(=O)Cc3cn(C)c4ccccc34)ccc2O[C@H]1CN(C)S(=O)(=O)c1ccc(Cl)cc1` [Compound 10]: at mouse SR-BI [1], the “activity in DiI uptake assay (in words)” value was “inactive”.
In turn, `C[C@@H]1CN([C@H](C)CO)C(=O)c2cc(NC(=O)Cc3cn(C)c4ccccc34)ccc2O[C@H]1CN(C)S(=O)(=O)c1ccc(Cl)cc1` [Compound 1a] showed an IC50 against mouse SR-BI [1] of 460 nM.
Take `COCC(=O)n1ccc2cc(-c3csc(NC(=O)c4cc(OC)cc(OC)c4)n3)ccc21` [ML278]: the IC50 at mouse SR-BI [2] is 6 nM.
With `C[C@@H]1CN([C@H](C)CN)C(=O)c2cc(NC(=O)Cc3cn(C)c4ccccc34)ccc2O[C@H]1CN(C)S(=O)(=O)c1ccc(Cl)cc1` [Compound 9], the “activity in DiI uptake assay (in words)” value on mouse SR-BI [1] is “inactive”.
Still for that read-out and setting: the same measure for `CC(C)NC(=O)Nc1ccc2c(c1)C(=O)N(C(C)C)C[C@@H](C)[C@H](CN(C)S(=O)(=O)c1ccc(Cl)cc1)O2` [Compound 12]: “weak activity”; for `CC(C)NC(=O)Nc1cccc2c1O[C@@H](CN(C)S(=O)(=O)c1ccc(Cl)cc1)[C@H](C)CN([C@H](C)CO)C2=O` [Compound 3]: “inactive”.
For the compound `COC[C@@H](C)N1C[C@@H](C)[C@H](CN(C)S(=O)(=O)c2ccc(Cl)cc2)Oc2ccc(NC(=O)NC(C)C)cc2C1=O` [Compound 11], the “activity in DiI uptake assay (in words)” value on mouse SR-BI [1] is recorded as “only weakly active”.
Compound `C[C@@H]1CN([C@H](C)CO)C(=O)c2cc(NC(=O)C3CCCCC3)ccc2O[C@H]1CN(C)S(=O)(=O)c1cccc(Cl)c1` [Compound 6] returned an IC50 against mouse SR-BI [1] (DiI uptake assay, average of at least two measurements (Table 4, various analogs)) of 800 nM.
As for `C[C@@H]1CN([C@H](C)CO)C(=O)c2cc(NC(=O)Cc3cn(C)c4ccccc34)ccc2O[C@H]1CN(C)S(C)(=O)=O` [Compound 1g], the “activity in DiI uptake assay (in words)” value on mouse SR-BI [1] is reported as “weak potency”. The solubility entry in the data set “Solubility in PBS” is “good solubility”.
With `CC(C)NC(=O)Nc1ccc2c(c1)C(=O)N([C@H](C)CO)C[C@@H](C)[C@H](CN(C)S(=O)(=O)c1ccc(Cl)cc1)O2` [Compound 4], the “activity in DiI uptake assay (in words)” value at mouse SR-BI [1] is on record as “abrogated the activity”.
Still for that read-out and setting: the same measure for `C[C@@H]1CN([C@H](C)CO)C(=O)c2cc(NC(=O)C3CCCCC3)ccc2O[C@H]1CN(C)C(=O)c1ccc(Cl)cc1` [Compound 5]: “inactive”.
